Test results as given in the EternaBench riboswitch data.

Tested on: MS2 coat protein
Experiment: apparent Kd, MS2 coat protein; higher = weaker binding; RNA-MaP array; FMN 200 µM where present
Method in brief: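 Stalled E. coli RNA polymerase produced the designs on Illumina sequencing-chip clusters. SNAP-549-labelled MS2 coat protein was added from 0.7 or 1.5 nM, doubling to 3 µM, without and then with constant ligand, in 100 mM Tris-HCl pH 7.5, 80 mM KCl, 4 mM MgCl2, BSA, DTT, yeast tRNA and Tween-20. The apparent Kd is the median of filtered per-cluster fits of green signal normalised to red-channel RNA signal and control-cluster median Fmax.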

[1] = designed as: OFF switch for flavin mononucleotide, no ligand
[2] = ligand present: flavin mononucleotide, designed as: OFF switch for flavin mononucleotide
[3] = designed as: ON switch for flavin mononucleotide, no ligand
[4] = ligand present: flavin mononucleotide, designed as: ON switch for flavin mononucleotide

Row | Sequence | apparent Kd [1] [nM] | apparent Kd [2] [nM] | apparent Kd [3] [nM] | apparent Kd [4] [nM]
1 | CAGUACUGAGGAUAUACAUGAGGAUCACCCAUGUGCUUUAGCUAGGAUACUAGCACCAGUAGAAGGCAGUACUG | 10.6 | 23.8 | – | –
2 | UAUAUAUAGUAAGGAUAUGUAUUUAUUUGAUAAACAGAAGGUACUGACAUGAGGAUCACCCAUGUUUUAGUGUGGGCAUGUAGA | 81.6 | 131 | – | –
3 | CAUGGGACUUCCUCGCGGAACAUGAGGAUCACCCAUGUUGCGGAGGAUAUACUUCGGCGCUCCGAGUAGAAGGCUGCAGAUCCC | 24.4 | 33.1 | – | –
4 | AGGAAACAUGAGGAUCACCCAUGUAAAAAUAUGGGAGGAUAUGCGAAAAGAAACAAAGAAGCAGAAGGCCUAAGAA | – | – | 89.8 | 23.1
5 | GUGGUACAUGAGGAUCACCCAUGUUAGGAUAUCGCGUGGUUUUUUGCGGCCGCGCGCGCGAGAAGGGACGUCUU | 41.4 | 31.7 | – | –
6 | AGCUAGAGAGGAUAUACGUGGAAAAAAAAAGUCUGAUCCCUACAUGAGGAUCACCCAUGUAGAAGGCUCUGGCA | 30.9 | 15.1 | – | –
7 | ACAUGAGGAUCACCCAUGUUUUCAGGGACUUCAAUUAUUUGUAGAAGGAUGUUUACUUGUUAGUCAUAGGAUAUACAAUUAAAU | 12.2 | 12.9 | – | –
8 | GCCAUCGCAUGAGGAUAUCCUCAGCUUUGCUGAGGAGAAGGCAUGUCAAUAGACAUGAGGAUCACCCAUGUAGUUAAGAUGGCA | – | – | 692 | 81.3
9 | AUCUUUAACAUAGGAUAUAGUAUGAAGGUUUAUUUAGAAGGAUGUCACAUGAGGAUCACCCAUGUAAUAGGAUUACCCAUGUAU | 29.8 | 21.9 | – | –
10 | GGGCUCGGAGGAUAUACAAUUCUGGGCUGAAAGGCUCGGGUACAUGAGGAUCACCCAUGUAGAAGGUCGGGUCU | 15.9 | 15.9 | – | –
11 | GCUAGACGUCGAGGAUAUGGGUGUGCGAGUCUUGGCACUGGACAUGAGGAUCACCCAUGUCGCUUCCAGAAGGCGACGUCCCUA | – | – | 38.6 | 6.39
12 | AAUCGUAGAACGAUCACUACCAGUCAGGAUAUACAUGAGGAUCACCCAUGUCGUGUCGACAGCAUGUAGAAGGGACGGUUAUAU | 27.1 | 66 | – | –
13 | UUGGUUGUCGUAGGAUAUGUAGGAUAUUCCUACAUGAGGAUCACCCAUGUUCGCAUGGAAGAAGGACAGAAGGACGAUGACCAU | – | – | 1290 | 23.7
14 | CUAGUACAUGAGGAUCACCCAUGUCAGGAUAUUGGAUAUGCCUUGGAAUACGUGUUUACAAGAAGGGACUAUAG | 18.7 | 19.2 | – | –
15 | CCGUAGCAAGGAUAUACAUGAGGAUCACCCAUGUGUGUCAGUGUGGGUAGACAUUAAUGUAGAAGGUGCGACUG | 64.8 | 161 | – | –
16 | AAAGAAAACAUAGGAUAUGUAACAUGAGGAUCACCCAUGUAUACCUCGUAAGAGAUGAUGGAUGGACAGAAGGAUGAUCUCAGG | – | – | 140 | 214
17 | GUAGCAUACCGAGGAUAUUCAUACCGAAAACGGACAUGAGGAUCACCCAUGUGGCGAAAGCCUUGGGAGAAGGCGGAAUGCUAC | – | – | 592 | 26.2
18 | UGUUAAUAAGAGAAGGAGGACUUCAUGAGGAUCACCCAUGUGUUAGUACUUAGGAUAUUUAAUAACAUGAGGAUCACCCAUGUC | – | – | 45.2 | 40.4
19 | UCGGCGCGAGGAUAUACGUUUGCGCUUUUUCGUUUUUGCGUACAUGAGGAUCACCCAUGUAGAAGGCGCGCCGC | 15.6 | 23 | – | –
20 | CAGUCUACAGGAUAUACAUGAGGAUCACCCAUGUAAAUUCACUUUCGAUAGUCUACAUGUAGAAGGGUAGACUG | 15.5 | 18.6 | – | –
21 | CGUGUUGACGAAGGAUAUGGAUACAUGAGGAUCACCCAUGUUUAAUUUGUGAUUUUGUUAAAGUACCAGAAGGUCGAAUACACG | 142 | 118 | – | –
22 | CAGCGAUAGCUGAAUGGUACAUGGGAGGAUAUGGGUUGAACAUGAGGAUCACCCAUGUUAUAAUACUAGAAGGCCCAUGUACCU | – | – | 16.6 | 5.45
23 | CAGGAUAGAGGAUAUGCAUAGAUACAGAUUCAUGUAAUCCUACAUGAGGAUCACCCAUGUAGAAGGCUAUCCUG | 15.1 | 35 | – | –
24 | UGUGCCUCGAGAGGAUAUACAUGAGGAUCACCCAUGUAAGUAGAGGUGGAAACACCUCUACAAAUGUAGAAGGCUCGAGGCACA | 20.6 | 58.3 | – | –
25 | ACUGCAUAGGCAGGAUAUGCAAAAGCAGAUGCAAAGCAUUUGUAAAACACAUGAGGAUCACCCAUGUAGAAGGGCCUGUGCAGU | 21 | 20.7 | – | –
26 | AUUUGAAUCGUAGGAUAUCGCUUAAAUUUACCACGAGAAGGACGAACAUGAGGAUCACCCAUGUAACAUGGUGUAGAUAAUUUG | 159 | 440 | – | –
27 | UUACUACAUGAGGAUCACCCAUGUCAGGAUAUUGUCUAUACUUUGGAAUAUGUGUCGACAAGAAGGGACUAUAU | 23.5 | 39.9 | – | –
28 | UCGCUCCGUGUAGGAUAUCGCCGUUCUACUCGGCGAGAAGGACAUGAGGAUCACCCAUGUAUGUUAUUAUCACGUGUGGCGCGC | 18.5 | 29.5 | – | –

Row | Sequence | apparent Kd [1] [nM] | apparent Kd [2] [nM] | apparent Kd [3] [nM] | apparent Kd [4] [nM]
29 | UGCAUGCUAGGAUAUACGGGACAUUAGGGUUUGUCGUGUGGACAUGAGGAUCACCCAUGUAGAAGGAGCGUGCU | 49.5 | 207 | – | –
30 | CAACAGUCAGGAUAUGCAAAAAAAAAAAAAAAAAAAAAAAAGCAGAAGGGACAUGAGGAUCACCCAUGUUGUCG | 30 | 16.7 | – | –
31 | UGUCGGAGCAGAGGAUAUACAUGAGGAUCACCCAUGUAAUAAGAUCAAGCCUGGAAACAGGCAAUGUAGAAGGCUGCUCCGACA | 34 | 422 | – | –
32 | UUGGACGUCGUAGGAUAUGUAGGAUAUUCCUACAUGAGGAUCACCCAUGUUGACAUGGAAGAAGGAGAGAAGGACGAUGUCCAU | – | – | 308 | 354
33 | GCAGGCUUCGAGAAGGACAUGAGGAUCACCCAUGUGCGUGUGAAGCAGCCGUGAGGCUGCAUCAUGUAGGAUAUCGGAGUCUGG | 72.2 | 525 | – | –
34 | UGAUAACAUGUAGGAUAUGCAGCAUUGACCACUGCAGAAGGACAUGAGGAUCACCCAUGUAGUUGUACUAUGGGAUCACGCAAU | 419 | 194 | – | –
35 | AAUCCACAUGAGGAUCACCCAUGUGAGGAUAUGAUACUAUGUACUUCGGUACAUAGUAUCAGAAGGCACGGAUC | 33.2 | 50.4 | – | –
36 | UGUUGUAUUACAGGAUAUCUAUUGUUGUUAUUUAGAGAAGGGUAUUCACAUGAGGAUCACCCAUGUAUAUACGAGGAAGUUGUG | – | – | 56 | 56.6
37 | UCUUUCCGGAAUAUAAGUUGACUUCAGGAUAUCACAUGAGGAUCACCCAUGUGAUGCUUUAUUGCUGAGAAGGGAAGUCAUACC | 11.7 | 38.6 | – | –
38 | GUCUCGAUGUAAGGAUAUGCAGUGGAAUACACUGCAGAAGGUACAUGAGGAUCACCCAUGUAACUCUAAUAAUAAUAACGAGAC | 12 | 19.2 | – | –
39 | GUCAGCUCGUGAGGAUAUACAACACUGCUUCGGCAGUGUAUAAAGAUCACAUGAGGAUCACCCAUGUAGAAGGCACGAGCUGAU | 15.2 | 213 | – | –
40 | GUUUAGUGAGGAUAUGUGGCAUAGAUCGAGCGCGGUCGGCUACAGAAGGCACAUGAGGAUCACCCAUGUUUCUC | 39.9 | 498 | – | –
41 | GCCUUAUCUGUCAGGAUAUACAAUAAAAUAUUUUUGUAGAAGGGACAUGAGGAUCACCCAUGUACAUUACAUUG | 42 | 262 | – | –
42 | AUCAGCUCGUCAGGAUAUACGUCACUGCGUCUGCAGUGUGGUAAGAUCACAUGAGGAUCACCCAUGUAGAAGGGACGAGCUGAU | 14.1 | 254 | – | –
43 | ACUAUACGAGGAUAUGCUGUCAAUACUAAGGAAUUAGUAUGACAUGAGGAUCACCCAUGUAGAAGGCGUAUACU | 27.8 | 14.7 | – | –
44 | GUAGCAUUCUGAGGAUAUUCAUACCGGUAACGGACAUGAGGAUCACCCAUGUGGCGAAAGCCUUGGGAGAAGGCAGUAUGCUAC | – | – | 171 | 10
45 | CUAAAUCAUGUAGGAUAUGCAUGGCGAAGCUACGCAGAAGGACAUGAGGAUCACCCAUGUCUCUCCGUCUGCGUACAGACGGAG | 20.5 | 119 | – | –
46 | AUAUAUAUACAGAAGGUGCCAGCGAGAGCUGCACAUGAGGAUCACCCAUGUUGUCGGUGACGACGCAAGGAUAUGUAUAUAUAU | – | – | 27 | 7.62
47 | CCCUACACCGAGAAGGGCACGUAUUGAAGAGGGUGCCAGGAACAUCACAUGAGGAUCACCCAUGUGCAGGAUAUCGGCAGGAAC | 9.41 | 19.9 | – | –
48 | AAAAAAAAAAGGCAGGAUAUCCAAAAAAAAACAUGAGGAUCACCCAUGUAAAAAAAAAAAAAGUGGGAGAAGGGCCAAAAAAAAAA | – | – | 45.3 | 15.6
49 | AACCUAUUACAGAAGGCCAGCUACAUGAGGAUCACCCAUGUCGAGUCAUGGAGGAUAUGUAGUAAUUUGCCCGCGGGCGAGUAC | – | – | 31.3 | 5.78
50 | GCACUUAGAGAUUUACCGUUACUAACAUGAGGAUCACCCAUGUAGGAUAUGCUAAUAGUAUUGAAGCAGAAGGACACUAAGUGC | 5 | 5.18 | – | –
51 | AGCUGUGGCCGAGGAUAUCUAACAAUCCCAACCGAAAUAUAAUCGGACAUGAGGAUCACCCAUGUAGAGAAGGCGGUCUCAGCA | 208 | 329 | – | –
52 | UAGGUGUGAGGAUAUGGUAAAGAUAAAAUGAUGAAAGAACUCCAGAAGGCACAUGAGGAUCACCCAUGUAGAUG | 29.2 | 54.9 | – | –
53 | GGAGCCGGCACGGAGGAUAUUCAUAUUAAAACAUGAGGAUCACCCAUGUAGGCCAGAAGGCCUUGGGAGAAGGCCGAUCGGCUCG | – | – | 450 | 29.7
54 | ACAUGAGGAUCACCCAUGUAUACAUAGGAUAUUGAGGAUCAGGGAUGUUUUACAGGAUAUGUCUACGAGAAGGAUGCAAGUACA | – | – | 33.5 | 28.6
55 | UGCUACGUUUCGUAGCAGCUAGGUGAGGAUAUUCAAUUUUUCACAUGAGGAUCACCCAUGUAUGUGAAGAAGGCGCCUAGAAAU | – | – | 12.8 | 4.8
